Hits are enriched below; roughly 3.8% of the tested compounds scored in any of these assays.
ANO1 activ = activates or potentiates the mouse TMEM16A chloride channel. Q8BHY3. B-score at 10 µM. HEK293 TMEM16A/YFP-H148Q/I152L, iodide quench fluorescence; active compounds read low. 340,000 tested, 0.3% active;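 active = fluorescence-ratio B-score plate-corrected deviation score at least 3 library SD below zero, with starting fluorescence score within 5 deviations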;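 note: channel opened by trigger with iodide after compound preincubation; score built on the fluorescence ratio of max minus min over baseline; more negative score means more quench and so TMEM16A activation or potentiation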
MC4R antagonist = blocks human MC4R cAMP signaling | inhibition, % at 6.5 µM | 360,000 tested, 0.48% active | MC4R-expressing cells, MTII-stimulated cAMP, LANCE TR-FRET | P32245 | AID 540295;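 active = inhibition above its plate's cutoff, the mean of tested wells on that plate plus 3 SD, cut at about 29% in these data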;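 note: 0% = Melanotan II alone and 100% = Melanotan II plus saturating MCL0020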
Target sequence (P32245 whole entry, looked up): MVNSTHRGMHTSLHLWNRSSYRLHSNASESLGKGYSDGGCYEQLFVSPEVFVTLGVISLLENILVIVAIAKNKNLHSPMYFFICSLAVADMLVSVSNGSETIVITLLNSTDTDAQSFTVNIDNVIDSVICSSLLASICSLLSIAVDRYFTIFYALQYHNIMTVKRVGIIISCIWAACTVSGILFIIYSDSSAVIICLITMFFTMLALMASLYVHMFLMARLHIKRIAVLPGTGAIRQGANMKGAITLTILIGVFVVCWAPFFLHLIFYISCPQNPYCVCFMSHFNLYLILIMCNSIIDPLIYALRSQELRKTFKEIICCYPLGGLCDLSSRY
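Material: U2OS-MC4R stable cell line | Reagent: Melanotan II challenge after compound preincubation | Doses: One concentration, 6.5 µM nominal | Incubation: 30-min compound preincubation, 1-h Melanotan II challenge, 1-h detection, room temperature | Signal: TR-FRET cAMP assay | Replicates: One well per compound, no replicates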
TMEM16A inh = mouse TMEM16A channel inhibition, primary screen; Q8BHY3; HEK293 TMEM16A/YFP iodide influx fluorescence, ionomycin; normalized B-score (activity score, 25-100; higher = stronger inhibition) at 10 µM; 310,000 tested, 1.2% active;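 active = ratio plate-corrected score three or more library SD toward inhibition, starting fluorescence score within five deviations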;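 note: score derived from kinetic fluorescence span divided by baseline fluorescence per well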
CSC inhib = cancer stem cell inhibition | 300,000 tested, 1.1% active | cancer stem cell-like cells viability, luminescence | inhibition, % at 7.5 µM | AID 2717; in the data active = inhibition above about 75%; tested in HMLE shEcad cells
MC4R ag barr = activates human MC4R beta-arrestin recruitment; U2OS MC4R beta-arrestin complementation, luminescence; percent of melanotan II response, DMSO zero; activation, % at 8.9 µM; AID 540308; 360,000 tested, 0.98% active; P32245;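 active = activation above a per-plate cutoff, the mean activation of sample wells on that plate plus 3 SD, cut at about 8% in these data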
Beta cell apopt = beta cell apoptosis inhibition | AID 435005 | INS-1E cytokine-induced death, ATP luminescence, 48 h; percent of positive-control rescue, neutral wells zero | protection from apoptosis, % (test concentration not listed) | 300,000 tested, 0.8% active;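 active = Every replicate reaches about 75%, or at least half do and their mean reaches it too, limit read from the data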;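 note: 0% = cytokine-treated negative control wells and 100% = positive control rescue; higher means more ATP so stronger rescue from cytokine killing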
* marks the source's active call; other numbers are inactive results; ! = a repeat was not active.

Cc1cc(C)c(S(=O)(=O)N2CCN(C(=O)C(C)Cn3cncn3)CC2)c(C)c1 (stereo unspecified) was read as ANO1 activ inactive, MC4R antagonist 9, TMEM16A inh inactive, CSC inhib -9, MC4R ag barr 2 and Beta cell apopt 1.
`CC(=O)c1c(COC(=O)c2cccnc2)nc2ccccc2[n+]1[O-]` gave ANO1 activ -8.8*, MC4R antagonist 5, TMEM16A inh inactive, CSC inhib -6, MC4R ag barr -1 and Beta cell apopt -5.
Screening CCOc1ccc(NC(=O)CNc2cccc(S(=O)(=O)N3CCCCCC3)c2)cc1OCC returned ANO1 activ inactive, MC4R antagonist 12, CSC inhib -2, MC4R ag barr 0 and Beta cell apopt 4.
Screening CCn1c(SCC(=O)NCC2CCCO2)nnc1-c1ccccc1 (stereo unspecified) returned ANO1 activ inactive, MC4R antagonist 0, TMEM16A inh inactive, CSC inhib -8, MC4R ag barr 0 and Beta cell apopt -4.
O=C(Nc1ccc(OC(F)F)cc1)Nc1cccc(C(F)(F)F)c1 was read as ANO1 activ inactive, MC4R antagonist 9, TMEM16A inh inactive, CSC inhib 71, MC4R ag barr 2 and Beta cell apopt 78*.
Screening CC(=O)O/N=C(\N)c1cnn2c(C(F)(F)F)cc(C(F)(F)F)nc12 returned ANO1 activ inactive, MC4R antagonist 4, TMEM16A inh inactive, CSC inhib 0, MC4R ag barr -1 and Beta cell apopt -2.
For NS(=O)(=O)c1ccc(N/N=C/c2cn(-c3ccccc3)nc2-c2cccs2)c([N+](=O)[O-])c1 the results were ANO1 activ inactive, MC4R antagonist -3, TMEM16A inh inactive, CSC inhib 96*, MC4R ag barr 4 and Beta cell apopt 108*.
Screening Cc1cccc(NC(=O)c2cc3ccccc3o2)c1 returned ANO1 activ inactive, MC4R antagonist 13, TMEM16A inh inactive, CSC inhib 22, MC4R ag barr 0 and Beta cell apopt -2.
Screening COC(=O)c1ccccc1S(=O)(=O)N1CCC(C(=O)OC(C)C(=O)N(C)Cc2ccccc2)CC1 (stereo unspecified) returned ANO1 activ inactive, MC4R antagonist 8 and MC4R ag barr -1.
For CCn1cc(C(=O)NC(=S)Nc2ccccc2Br)cn1 the results were ANO1 activ inactive, MC4R antagonist -2, TMEM16A inh inactive, CSC inhib -6, MC4R ag barr -4 and Beta cell apopt -2.
CCOc1ccc(-c2nnn(CC(=O)NCc3ccc4c(c3)OCO4)n2)cc1 was read as ANO1 activ inactive, MC4R antagonist -2, TMEM16A inh inactive, CSC inhib -2, MC4R ag barr 9.3* and Beta cell apopt -8.
Screening O=C(NCc1cccnc1)/C(=C\c1ccc(-c2ccc(Br)cc2)o1)S(=O)(=O)c1ccccc1 returned ANO1 activ inactive, MC4R antagonist 5, TMEM16A inh inactive, CSC inhib 10, MC4R ag barr -4 and Beta cell apopt 107*.
c1ccc2[nH]c(CN3CCOCC3)nc2c1 was read as ANO1 activ inactive, MC4R antagonist 13, TMEM16A inh inactive, CSC inhib -25, MC4R ag barr 0 and Beta cell apopt -3.
Screening CC(C)(C)OC(=O)N[C@@H](C(=O)OC(C)(C)C)c1ccc(Br)cc1 returned ANO1 activ inactive, MC4R antagonist 1, CSC inhib -13, MC4R ag barr 3 and Beta cell apopt 6.
For O=C1NC(Cc2ccccc2)c2nc3cc(F)ccc3c(=O)n2-c2ncccc21 (stereo unspecified) the results were MC4R antagonist 20 and MC4R ag barr 2.
Screening CCCCNc1c(-c2ccc(OC)c(SC3CCCCC3)c2)nc2ccc(C)cn12 returned ANO1 activ inactive, MC4R antagonist 14 and MC4R ag barr 0.
Screening CCCC(=O)NC(c1ccco1)c1cc(Cl)c2cccnc2c1O (stereo unspecified) returned ANO1 activ inactive, MC4R antagonist 12, TMEM16A inh inactive, CSC inhib -2, MC4R ag barr -3 and Beta cell apopt 82*.
For Cc1ccc(Cl)cc1N1CCN(C(=O)c2cn(C)c(=O)c3c2c2ccccc2n3C)CC1 the results were ANO1 activ inactive, MC4R antagonist -5, TMEM16A inh inactive, CSC inhib 88* and MC4R ag barr -3.
`O=C(COc1ccc(/C=N/NC(=O)c2cc3ccccc3o2)cc1Cl)Nc1ccccc1` gave ANO1 activ inactive, MC4R antagonist 1, TMEM16A inh inactive, CSC inhib 116*, MC4R ag barr 20* and Beta cell apopt -4.
S=C1CC2CCCC(C2)N1 (stereo unspecified) was read as ANO1 activ inactive, MC4R antagonist -1 and MC4R ag barr -1.
Screening CC(C)(C)c1cc(NCCCn2ccnc2)n2ncc(-c3ccccc3)c2n1 returned ANO1 activ inactive, MC4R antagonist 10, TMEM16A inh inactive, CSC inhib 59, MC4R ag barr -1 and Beta cell apopt 114*.
O=C(Cc1c(F)cccc1Cl)Nc1ccccc1-c1ccccc1 was read as ANO1 activ inactive, MC4R antagonist 4, TMEM16A inh inactive, CSC inhib -7, MC4R ag barr 6 and Beta cell apopt 1.
Screening COc1ccc(N=Nc2cc(C)ccc2O)cc1 returned ANO1 activ inactive, MC4R antagonist -1, TMEM16A inh inactive, CSC inhib 12, MC4R ag barr -2 and Beta cell apopt -9.
Screening COC(=O)C1=CCCCC(O)=C1C(=O)OC returned MC4R antagonist 4 and MC4R ag barr 1.
`CCCCNc1c(-c2ccc(SC3CCCCC3)c(OC)c2)nc2ccc(C)cn12` gave ANO1 activ inactive, MC4R antagonist 21, CSC inhib 101*, MC4R ag barr -2 and Beta cell apopt 19.
`COc1cccc(/C=C/c2nc(C#N)c(NCC(C)C)o2)c1` gave ANO1 activ inactive, MC4R antagonist 6, TMEM16A inh inactive, CSC inhib 128*, MC4R ag barr 2 and Beta cell apopt 11.
CCC(C)c1ccc(C(C)NC(=S)NC2CCCCC2)cc1 (stereo unspecified) was read as ANO1 activ inactive, MC4R antagonist 6, TMEM16A inh 100*, CSC inhib 1, MC4R ag barr 1 and Beta cell apopt 64.
`Nc1nc(Nc2ccccc2)nc(NC2CCCCC2)c1[N+](=O)[O-]` gave ANO1 activ inactive, MC4R antagonist 12, TMEM16A inh inactive, CSC inhib 104*, MC4R ag barr 2 and Beta cell apopt 28.
